Data taken from ChEMBL document CHEMBL5058577, “EUbOPEN Chemogenomics Library 2 (Multiplex)” (2022).

Tested on: Fibroblast
Assay: Multiplex assay against human fibroblast
Type: toxicity, cell-based
How it was run: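 Compound was added to live cells that had been stained at seeding with Hoechst33342, BioTracker Green Microtubule Cytoskeleton Dye, MitoTracker Red and Annexin V Alexa Fluor 680, and imaging followed on a CQ1 microscope at 37°C and 5% CO2. CellPathfinder machine-learning gating divided cells into Hoechst high-intensity objects or normal cells, normal cells into healthy, pyknosed or fragmented nuclei, and pyknosed cells into mitotic or apoptotic. Tubulin, mitochondrial-mass and membrane-permeability phenotypes are per cents of healthy-nucleus cells.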

[1] = 12 h, 1 µM, compound concentration 1 uM, replicate 1
[2] = 12 h, 1 µM, compound concentration 1 uM, replicate 2
[3] = 12 h, 10 µM, compound concentration 10 uM, replicate 1
[4] = 12 h, 10 µM, compound concentration 10 uM, replicate 2
[5] = 24 h, 1 µM, compound concentration 1 uM, replicate 1
[6] = 24 h, 1 µM, compound concentration 1 uM, replicate 2
[7] = 24 h, 10 µM, compound concentration 10 uM, replicate 1
[8] = 24 h, 10 µM, compound concentration 10 uM, replicate 2
[9] = 48 h, 1 µM, compound concentration 1 uM, replicate 1
[10] = 48 h, 1 µM, compound concentration 1 uM, replicate 2
[11] = 48 h, 10 µM, compound concentration 10 uM, replicate 1
[12] = 48 h, 10 µM, compound concentration 10 uM, replicate 2

With `CSc1nc(NC2CCCC2)c([N+](=O)[O-])c(NC2CCCC2)n1` [GS-39783] the “Population Apoptotic (%)” value [1] was 50%, the “Population Fragmented Nuclei (%)” value [1] was 16% and the “Population Healthy Nuclei (%)” value [1] was 66%. For the same compound, the “Population Hoechst High Intensity Objects (%)” value [1] was 3%, the “Population Membrane Permeable-Phenotype (%)” value [1] was 2% and the “Population Mitochondria Different-Phenotype (%)” value [1] was 6%. For the same compound, the “Population Mitotic Cells (%)” value [1] was 50%, the “Population Normal (%)” value [1] was 96% and the “Population Pyknosed Nuclei (%)” value [1] was 16%. The “Population Tubulin-Different-Phenotype (%)” value [1] was 29%, the “Total Cell Count” value [1] was 137 and the “Population Apoptotic (%)” value [2] was 39%. For the same compound, the “Population Fragmented Nuclei (%)” value [2] was 28%, the “Population Healthy Nuclei (%)” value [2] was 46% and the “Population Hoechst High Intensity Objects (%)” value [2] was 5%. The “Population Membrane Permeable-Phenotype (%)” value [2] was 10%, the “Population Mitochondria Different-Phenotype (%)” value [2] was 10% and the “Population Mitotic Cells (%)” value [2] was 60%. For the same compound, the “Population Normal (%)” value [2] was 94%, the “Population Pyknosed Nuclei (%)” value [2] was 25% and the “Population Tubulin-Different-Phenotype (%)” value [2] was 57%. The “Total Cell Count” value [2] was 135, the “Population Apoptotic (%)” value [3] was 54% and the “Population Fragmented Nuclei (%)” value [3] was 16%. The “Population Healthy Nuclei (%)” value [3] was 62%, the “Population Hoechst High Intensity Objects (%)” value [3] was 5% and the “Population Membrane Permeable-Phenotype (%)” value [3] was 0%. For the same compound, the “Population Mitochondria Different-Phenotype (%)” value [3] was 5%, the “Population Mitotic Cells (%)” value [3] was 45% and the “Population Normal (%)” value [3] was 94%. For the same compound, the “Population Pyknosed Nuclei (%)” value [3] was 21%, the “Population Tubulin-Different-Phenotype (%)” value [3] was 39% and the “Total Cell Count” value [3] was 184. For the same compound, the “Population Apoptotic (%)” value [4] was 36%, the “Population Fragmented Nuclei (%)” value [4] was 25% and the “Population Healthy Nuclei (%)” value [4] was 52%. The “Population Hoechst High Intensity Objects (%)” value [4] was 6%, the “Population Membrane Permeable-Phenotype (%)” value [4] was 4% and the “Population Mitochondria Different-Phenotype (%)” value [4] was 16%. For the same compound, the “Population Mitotic Cells (%)” value [4] was 63%, the “Population Normal (%)” value [4] was 93% and the “Population Tubulin-Different-Phenotype (%)” value [4] was 70%. The “Total Cell Count” value [4] was 165, the “Population Apoptotic (%)” value [5] was 30% and the “Population Fragmented Nuclei (%)” value [5] was 12%. The “Population Healthy Nuclei (%)” value [5] was 69%, the “Population Hoechst High Intensity Objects (%)” value [5] was 2% and the “Population Membrane Permeable-Phenotype (%)” value [5] was 3%. For the same compound, the “Population Mitochondria Different-Phenotype (%)” value [5] was 4%, the “Population Mitotic Cells (%)” value [5] was 69% and the “Population Normal (%)” value [5] was 97%. For the same compound, the “Population Pyknosed Nuclei (%)” value [5] was 17%, the “Population Tubulin-Different-Phenotype (%)” value [5] was 27% and the “Total Cell Count” value [5] was 132. The “Population Apoptotic (%)” value [6] was 32%, the “Population Fragmented Nuclei (%)” value [6] was 31% and the “Population Healthy Nuclei (%)” value [6] was 44%. The “Population Membrane Permeable-Phenotype (%)” value [6] was 10%, the “Population Mitochondria Different-Phenotype (%)” value [6] was 12% and the “Population Mitotic Cells (%)” value [6] was 67%. For the same compound, the “Population Pyknosed Nuclei (%)” value [6] was 23%, the “Population Tubulin-Different-Phenotype (%)” value [6] was 60% and the “Total Cell Count” value [6] was 133. For the same compound, the “Population Apoptotic (%)” value [7] was 58%, the “Population Fragmented Nuclei (%)” value [7] was 17% and the “Population Healthy Nuclei (%)” value [7] was 65%. The “Population Hoechst High Intensity Objects (%)” value [7] was 2%, the “Population Membrane Permeable-Phenotype (%)” value [7] was 0% and the “Population Mitochondria Different-Phenotype (%)” value [7] was 4%. The “Population Mitotic Cells (%)” value [7] was 41%, the “Population Normal (%)” value [7] was 97% and the “Population Pyknosed Nuclei (%)” value [7] was 17%. For the same compound, the “Population Tubulin-Different-Phenotype (%)” value [7] was 33%, the “Total Cell Count” value [7] was 172 and the “Population Apoptotic (%)” value [8] was 36%. The “Population Fragmented Nuclei (%)” value [8] was 25%, the “Population Healthy Nuclei (%)” value [8] was 52% and the “Population Hoechst High Intensity Objects (%)” value [8] was 7%. For the same compound, the “Population Membrane Permeable-Phenotype (%)” value [8] was 6%, the “Population Mitochondria Different-Phenotype (%)” value [8] was 10% and the “Population Mitotic Cells (%)” value [8] was 63%. The “Population Normal (%)” value [8] was 92%, the “Population Pyknosed Nuclei (%)” value [8] was 21% and the “Population Tubulin-Different-Phenotype (%)” value [8] was 57%. The “Total Cell Count” value [8] was 164, the “Population Apoptotic (%)” value [9] was 70% and the “Population Fragmented Nuclei (%)” value [9] was 22%. For the same compound, the “Population Healthy Nuclei (%)” value [9] was 69%, the “Population Hoechst High Intensity Objects (%)” value [9] was 4% and the “Population Membrane Permeable-Phenotype (%)” value [9] was 1%. For the same compound, the “Population Mitochondria Different-Phenotype (%)” value [9] was 5%, the “Population Mitotic Cells (%)” value [9] was 30% and the “Population Normal (%)” value [9] was 95%. For the same compound, the “Population Pyknosed Nuclei (%)” value [9] was 7%, the “Population Tubulin-Different-Phenotype (%)” value [9] was 29% and the “Total Cell Count” value [9] was 134. For the same compound, the “Population Apoptotic (%)” value [10] was 33%, the “Population Fragmented Nuclei (%)” value [10] was 41% and the “Population Healthy Nuclei (%)” value [10] was 44%. For the same compound, the “Population Hoechst High Intensity Objects (%)” value [10] was 3%, the “Population Membrane Permeable-Phenotype (%)” value [10] was 23% and the “Population Mitochondria Different-Phenotype (%)” value [10] was 14%. For the same compound, the “Population Mitotic Cells (%)” value [10] was 66%, the “Population Normal (%)” value [10] was 96% and the “Population Pyknosed Nuclei (%)” value [10] was 14%. For the same compound, the “Population Tubulin-Different-Phenotype (%)” value [10] was 60%, the “Total Cell Count” value [10] was 129 and the “Population Apoptotic (%)” value [11] was 66%. The “Population Fragmented Nuclei (%)” value [11] was 19%, the “Population Healthy Nuclei (%)” value [11] was 65% and the “Population Hoechst High Intensity Objects (%)” value [11] was 2%. The “Population Membrane Permeable-Phenotype (%)” value [11] was 1%, the “Population Mitochondria Different-Phenotype (%)” value [11] was 5% and the “Population Mitotic Cells (%)” value [11] was 33%. For the same compound, the “Population Normal (%)” value [11] was 97%, the “Population Pyknosed Nuclei (%)” value [11] was 14% and the “Population Tubulin-Different-Phenotype (%)” value [11] was 41%. The “Total Cell Count” value [11] was 168, the “Population Apoptotic (%)” value [12] was 60% and the “Population Fragmented Nuclei (%)” value [12] was 40%. The “Population Healthy Nuclei (%)” value [12] was 46%, the “Population Hoechst High Intensity Objects (%)” value [12] was 6% and the “Population Membrane Permeable-Phenotype (%)” value [12] was 6%. For the same compound, the “Population Mitochondria Different-Phenotype (%)” value [12] was 7%, the “Population Mitotic Cells (%)” value [12] was 40% and the “Population Normal (%)” value [12] was 93%. The “Population Pyknosed Nuclei (%)” value [12] was 13%, the “Population Tubulin-Different-Phenotype (%)” value [12] was 60% and the “Total Cell Count” value [12] was 193.
